In ChEMBL document CHEMBL5634116, “Strategies for developing retinoic acid receptor alpha-selective antagonists as novel agents for male contraception” (Eur J Med Chem, 2023):
Values after ≈ are worked out from the molar mass of the structure shown. Active and inactive are the calls of the source. The rule behind the calls is not given here.

Tests used:
[1] = biological target: T1, Retinoic acid receptor beta (Homo sapiens, UniProt P10826); assay: Antagonist activity at recombinant human RAR-beta expressed in mammalian cells in presence of ATRA by luciferase reporter gene based transactivation assay; assay type: cell-based
T1 sequence (P10826 whole entry): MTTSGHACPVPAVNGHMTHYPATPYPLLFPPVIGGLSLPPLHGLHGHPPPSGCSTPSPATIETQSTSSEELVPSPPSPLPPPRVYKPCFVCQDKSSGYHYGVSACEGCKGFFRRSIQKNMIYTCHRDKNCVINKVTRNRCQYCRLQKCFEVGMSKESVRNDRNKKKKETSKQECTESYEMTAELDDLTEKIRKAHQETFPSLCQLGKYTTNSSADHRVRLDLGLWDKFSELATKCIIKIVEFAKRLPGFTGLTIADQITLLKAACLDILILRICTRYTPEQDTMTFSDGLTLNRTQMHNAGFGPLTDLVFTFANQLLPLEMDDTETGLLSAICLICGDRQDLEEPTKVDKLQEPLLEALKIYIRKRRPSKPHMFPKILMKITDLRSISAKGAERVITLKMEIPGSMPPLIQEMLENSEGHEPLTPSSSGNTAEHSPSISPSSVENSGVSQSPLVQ

Mus musculus [2] = assay: Effect on spermatogenesis in CD-1 mouse assessed as abnormality in spermatid release at 5 mg/kg/day, po for 7 days measured after 4 weeks post-cessation of drug treatment by hematoxylin counter-staining based analysis; assay type: functional, organism-based; details: time 5.0 weeks
Mus musculus [3] = assay: Effect on spermatogenesis in CD-1 mouse assessed as abnormality in spermatid translocation at 5 mg/kg/day, po for 7 days measured after 4 weeks post-cessation of drug treatment by hematoxylin counter-staining based analysis; assay type: functional, organism-based; details: time 5.0 weeks
Mus musculus [4] = assay: Effect on spermatogenesis in CD-1 mouse assessed as testicular weight at 5 mg/kg/day, po for 7 days measured on day 1 post-cessation of drug treatment (reference value: 0.12 +/- 0.01 g); assay type: functional; details: time 8 day
[5] = Drug uptake in CD-1 mouse plasma at 10 mg/kg, po measured for 30 mins by LC-MS/MS analysis; assay type: ADME, organism-based; details: in vivo, 0.5 h
Outline: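 Male CD-1 mice, 6-8 weeks, single oral dose 10 mg/kg in 80% Carbitol/20% saline (1.75 mg/ml). Sets of 3 mice bled and euthanized at 5, 15, 30 min to 24 h; plasma frozen ≤ −20 °C, acetonitrile-precipitated with internal standard, analysed by isocratic LC-MS/MS against calibration standards. Mean ± S.D. of 3 animals.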

[6] = Solubility of compound in PBS at pH 7.4; assay type: physicochemical; details: buffer
Outline: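 Solubility measured in PBS, pH 7.4.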

Mus musculus [7] = assay: Effect on spermatogenesis in CD-1 mouse assessed as abnormal epididymal sperm morphology at 5 mg/kg/day, po for 7 days measured after 4 weeks post-cessation of drug treatment by hematoxylin counter-staining based analysis; assay type: functional, organism-based; details: time 5.0 weeks
[8] = biological target: T2, Retinoic acid receptor gamma (Homo sapiens, UniProt P13631); assay: Antagonist activity at recombinant human RAR-gamma expressed in mammalian cells in presence of ATRA by luciferase reporter gene based transactivation assay; assay type: cell-based
T2 sequence (P13631 whole entry): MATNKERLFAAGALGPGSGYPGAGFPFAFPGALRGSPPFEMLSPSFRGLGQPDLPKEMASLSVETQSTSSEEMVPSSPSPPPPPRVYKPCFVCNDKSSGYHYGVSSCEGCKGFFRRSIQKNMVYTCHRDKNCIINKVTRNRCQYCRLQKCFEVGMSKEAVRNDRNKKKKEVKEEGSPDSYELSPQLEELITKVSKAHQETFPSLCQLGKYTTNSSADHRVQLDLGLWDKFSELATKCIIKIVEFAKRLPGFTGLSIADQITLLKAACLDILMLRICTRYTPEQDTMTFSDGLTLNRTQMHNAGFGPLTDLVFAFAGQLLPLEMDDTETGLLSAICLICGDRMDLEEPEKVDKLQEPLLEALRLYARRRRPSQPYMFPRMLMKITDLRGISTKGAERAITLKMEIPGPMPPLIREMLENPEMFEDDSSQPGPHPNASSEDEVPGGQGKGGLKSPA
Outline: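 Compounds 8-point dose response in triplicate, DMSO final 0.4%; overnight at 37 °C, 5% CO2; luminescence after 30 min detection reagent. IC50 by four-parameter logistic fit; agonist-free wells set background.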

Mus musculus [9] = assay: Effect on spermatogenesis in CD-1 mouse assessed as abnormal stage IX tubules at 10 mg/kg/day, po for 2 weeks measured measured after 4 weeks post-cessation of drug treatment by hematoxylin counter-staining based analysis; assay type: functional, organism-based; details: time 6.0 weeks
Outline: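 CD1 males given 10 mg/kg/day orally for 2 weeks dissolved in 20% aqueous Kollisolv (n = 10 per time point); vehicle-only controls n = 5. Testes collected one day or 4 weeks after cessation, fixed in 4% paraformaldehyde or Bouin's, paraffin-embedded, PAS-stained with hematoxylin counterstain and tubules staged by bright-field microscopy.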

Mus musculus [10] = assay: Effect on spermatogenesis in CD-1 mouse assessed as sperm count at 5 mg/kg/day, po for 7 days measured after 4 weeks post-cessation of drug treatment by hemocytometry; assay type: functional; details: time 5 weeks
Mus musculus [11] = assay: Effect on spermatogenesis in CD-1 mouse assessed as reduction in sperm count administered as Carbitol formulation at 10 mg/kg/day, po for 28 days consecutively measured on day 1 post-cessation of drug treatment by hemocytometry relative to control; assay type: functional; parameters: scale not given: the % may be the effect or the level left; details: time 29 day

IC50 [1]: > 3300 nM | Drug uptake [5]: Active | solubility [6]: 4.2 µM (≈ 1.74 µg/mL) | IC50 [8]: 310 nM
Structure (SMILES): Cc1ccc(C2=CC(C)(C)Oc3ccc(C(=O)Nc4ccc(C(=O)O)cc4)cc32)cc1
Activity (Mus musculus [2]): inactive | Activity (Mus musculus [3]): inactive | Activity (Mus musculus [4]): 0.11 g | Activity (Mus musculus [7]): inactive | Activity (Mus musculus [9]): inactive | Activity (Mus musculus [10]): 54.9 10^6No_unit | Activity (Mus musculus [11]): ~73%
